CSC inhib = blocks cancer stem cells; cancer stem cell-like cells viability, luminescence; inhibition, % at 7.5 µM; 300,000 tested, 1.1% active; AID 2717; in the data active means inhibition above about 75%; inconclusive means no clear call, values can overlap the other calls; tested in HMLE shEcad cells
T cruzi inh = T. cruzi replication inhibition; AID 1885; 300,000 tested, 1.4% active; T. cruzi beta-gal in NIH3T3, luminescence, 90 h; inhibition, % (concentration not given with the values);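 active means mean inhibition across valid replicates above about 55%, limit read from the data; inconclusive means mean below that limit but half or more replicates reach it; inactive means mean below it, under half of replicates reach it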;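 further: signal also drops with host cell toxicity which is not excluded here; 0% = plate median of DMSO wells and 100% = zero luminescence signal; higher percent means less beta-gal luminescence so fewer parasites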
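assay system = mouse NIH/3T3 fibroblasts infected with β-gal-expressing T. cruzi Tulahuen C4 | input = 5,000 NIH/3T3 host cells per well | buffer or medium = DMEM plus 2% FBS | timing = 3 h host attachment, then at least 90 h co-culture | measured by = GalScreen luminescence, 60 min | evaluation = luminescence reflecting intracellular parasite burden, expressed as percent inhibition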
SKKanGAS inh = inhibitors of SKKanGAS S. pyogenes growth in kanamycin (SK-promoter or general growth effect) | BacTiter-Glo, 6 h | inhibition, % at 7.5 µM | 300,000 tested, 1.3% active;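 active means mean replicate score, as percent of positive control median, at least 50; inconclusive means mean below 50 but one replicate at or above 50; inactive means mean and every replicate below 50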;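 further: strain carries kanamycin resistance gene driven by streptokinase promoter and grows in 40 µg/ml kanamycin; loss of luminescence reflects streptokinase promoter inhibition or plain growth inhibition; 0% = median of DMSO wells and 100% = positive control at its reference dose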
Mdm2 MdmX PPI = human Mdm2/MdmX binding inhibition | O15151+Q00987 | SaOS-2 split-luciferase Mdm2/MdmX complementation, luminescence | inhibition, % at 8 µM | 330,000 tested, 3% active | AID 485346;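 active means inhibition of at least 50% at 8 µM in the primary screen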
aSyn 5UTR inh = MLPCN primary screen, SNCA 5' untranslated region; 300,000 tested, 0.82% active; alpha-synuclein 5'UTR reporter, inhibitor activity; inhibition, % (tested at 7.5 µM); in the data active means inhibition above about 60%; inconclusive means no clear call, values can overlap the other calls;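 further: H4 neuroglioblastoma cells stably carrying SNCA 5'UTR luciferase fusion; 0% = DMSO wells and 100% = positive control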
Mdm2-MdmX conf = human Mdm2/MdmX binding inhibition, confirmed | shares compounds with Mdm2 MdmX PPI | inhibition, % at 8 µM | luminescent assay | 10,000 tested, 55% active; in the data active means inhibition above about 40%
Full FLuc ctr = inhibits full-length luciferase, flagging false Mdm2/MdmX hits; shares compounds with Mdm2 MdmX PPI; inhibition, % at 8 µM; 6,200 tested, 77% active; AID 504607; SaOS-2 full-length luciferase counterscreen, luminescence;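 active means mean inhibition at 8 µM reaching about 37%, which flags the compound as non-specific, limit read from the data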;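 further: p53-null SaOS-2 cells with luciferase driven by a doxycycline-inducible promoter; compound on cells about two nights before reading with doxycycline added after day one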
* = called active by the depositor; ? = inconclusive; / = no result shown. Most compounds without a hit are left out; they make up all but 5.4% or so of the library.

SMILES | CSC inhib | T cruzi inh | SKKanGAS inh | Mdm2 MdmX PPI | aSyn 5UTR inh | Mdm2-MdmX conf | others
O=C(NCCCN1CCCCCC1)c1ccc2c(Cl)c3c(nc2c1)CCCC3 | 30.5 | 6.5 | -1.9 | 58.6* | -25.2 | 21.1
CCCn1c(=O)c(C(=O)NCc2ccccn2)c(O)c2ccccc21 | 4.4 | / | / | 62.9* | / | 33.1
O=C(O)Cc1csc2ccccc12 | -24.1 | -4.2 | -13.3 | -1.4 | -4.8 | /
CN(Cc1ccccc1)C(=O)CSc1cc(=O)n(C)c2ccccc12 | 1.1 | 10.7 | 2.6 | 35.3 | 5.9 | /
CN(CC(=O)Nc1ccccc1Cl)C(=O)COC(=O)c1nc(Cl)c(Cl)c(Cl)c1Cl | 29.6 | ? | 21.7 | 77.7* | -128.5 | 40.9* | Full FLuc ctr=30.8
C[C@H]1CN([C@@H](C)CO)C(=O)c2cccc(NC(=O)Nc3ccc(C(F)(F)F)cc3)c2O[C@@H]1CN(C)Cc1ccc(Cl)c(Cl)c1 | / | / | / | 72.3* | / | 49.3* | Full FLuc ctr=75.5*
O=C(NCC1CCCO1)c1c(O)c2ccccc2[nH]c1=O (stereo not given) | 1.1 | -6.7 | -2.0 | -5.0 | -140.0 | /
COc1cccc(C(=O)OCC(=O)NC23CC4CC(CC(C4)C2)C3)c1 | -9.5 | / | / | 18.1 | / | /
O=C(Nc1nc(-c2ccccn2)cs1)c1ncc(Cl)c(Cl)c1Cl | -12.4 | 35.2 | 98.5* | 74.3* | -54.0 | 34.5
O=C(Nn1c(=O)[nH]c2ccccc2c1=O)c1ccco1 | / | -15.6 | -0.6 | -31.2 | 6.1 | /
CCN(CC)c1ccc(/C=C(/C#N)c2nc3ccccc3[nH]2)c(OC(C)C)c1 | 71.3 | 39.0 | 40.3 | 79.8* | -211.1 | 76.7* | Full FLuc ctr=87.6*
O=C(Nc1ccccc1)Nc1ccc(Br)cc1F | -10.5 | -24.4 | 1.2 | -70.4 | -163.1 | /
O=C(O)c1ccccc1C(=O)N1CCN(c2cccc(Cl)c2)CC1 | -6.6 | -2.4 | 2.9 | 15.2 | -0.8 | /
Cc1nc2scc(C)n2c(=O)c1S(=O)(=O)N1CCN(c2cccc(C(F)(F)F)c2)CC1 | / | 15.6 | 3.0 | 20.3 | 10.6 | /
O=C(Nc1ccc([N+](=O)[O-])cc1)/C(=C/c1cccc([N+](=O)[O-])c1)NC(=O)C1CCCCC1 | -7.8 | 31.5 | 25.1 | 26.6 | 13.7 | /
O=C(CC1SC(N2CCCCC2)=NC1=O)Nc1cccc(C(=O)Nc2ncccc2O)c1 (stereo not given) | / | 2.0 | -4.8 | 9.0 | -21.8 | /
CCOc1ccccc1NC(=O)CN(c1ccc(OC)cc1)S(=O)(=O)c1c(C)[nH]c(=O)[nH]c1=O | -20.1 | -25.8 | 11.2 | 10.7 | 4.5 | /
O=C(Nc1sc2c(c1C(=O)O)CCC2)c1ccco1 | -3.6 | -8.1 | 5.4 | -19.2 | -61.8 | /
Cc1cc(C)c(OCC(=O)OCC(=O)N2CCCc3ccccc32)c(C)c1 | -11.8 | -2.4 | -2.3 | 4.1 | 7.9 | /
COc1cccc(NC(=O)Cn2nnc(C(=O)Nc3cc(Cl)ccc3OC)c2N)c1 | -7.5 | -26.9 | 5.4 | 90.4* | 30.2 | 49.2* | Full FLuc ctr=21.9
O=C1/C(=C/c2ccc(N3CCOCC3)o2)SC(=Nc2ccccc2)N1CCc1c[nH]c2ccccc12 | 85.0* | 70.6* | 24.5 | 99.7* | -120.8 | 98.5* | Full FLuc ctr=4.0
COc1ccc(NC(=O)/C=C/c2c(Cl)nc3ccccn23)cc1 | -7.2 | -0.5 | -10.4 | -17.7 | 5.1 | /
Cc1ccc(NC(=O)[C@H](Cc2c[nH]c3ccccc23)NC(=O)[C@@H]2Cc3ccccc3CN2)c(C)c1 | -12.9 | 6.2 | -1.6 | 96.7* | 22.7 | 82.1* | Full FLuc ctr=49.1*
CCOc1cc(/C=N/Nc2cc(C)nc(-n3nc(C)cc3C)n2)ccc1O | 25.1 | 29.7 | 66.0* | 73.5* | 68.3* | 39.5 | Full FLuc ctr=22.7
CCOc1ccc(S(=O)(=O)N2CCOCC2)cc1NC(=O)CSCc1ccc(C)cc1 | 53.4 | / | / | 51.9* | / | 55.5* | Full FLuc ctr=53.8*
COc1ccc(C(=O)NCC(=O)Nc2ccc(-c3ccccc3)cc2)cc1 | 9.5 | 3.5 | -7.4 | 51.3* | 1.2 | 68.4* | Full FLuc ctr=61.6*

Compound activity (PubChem)
